# Test results as given in PubChem BioAssay AID602212 (Southern Research Specialized Biocontainment Screening …, 2012).
# Activity calls are given as the source filed them.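 How the source made its calls: active means inhibition of 30% or more at any tested concentration; inactive means the rest.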
# System: M18 aspartyl aminopeptidase (Plasmodium falciparum 3D7)
# Experiment: PfM18AAP enzyme inhibitors, dose response, counter-screen for PfM1 aminopeptidase inhibitor project, biochemical, QFRET fluorogenic substrate, set 2 (AID 602212)
# Conditions: recombinant PfM18AAP, H-Glu-NHMec fluorogenic cleavage; series mostly up to 100 µM
# In short: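 Test system: recombinant PfM18AAP enzyme. Replication: triplicate. Compound: 10-point twofold dilution series, 100 down to 0.2 µM. Also added: 0.1 mM H-Glu-NHMec substrate. Buffer or medium: Cobalt-containing Tris buffer, pH 7.5. Schedule: 90 min reaction at room temperature. Detection: released NHMec fluorescence, excitation 370 nm, emission 460 nm.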
row,Compound,outcome
1,O=C(NCc1ccc(Cl)cc1)C1CCN(S(=O)(=O)c2ccc(Br)s2)CC1,inactive
2,O=C(NCc1ccc2c(c1)OCO2)C1CCN(S(=O)(=O)c2ccc(Br)s2)CC1,inactive
3,CC[C@H](C)[C@H](NC(=O)c1ccc(C(C)(C)C)cc1)C(=O)NCc1ccc(Cl)cc1,inactive
4,CC[C@H](C)[C@H](NS(=O)(=O)c1ccc(Br)s1)C(=O)NCc1ccc(Cl)cc1,inactive
5,CC[C@H](C)[C@H](NC(=O)c1ccc(C(C)(C)C)cc1)C(=O)NCc1ccc2c(c1)OCO2,inactive
6,CC[C@H](C)[C@H](NS(=O)(=O)c1ccc(Br)s1)C(=O)NCc1ccc2c(c1)OCO2,inactive
7,O=C(NCc1ccccc1)C1CCN(S(=O)(=O)c2ccc(Br)s2)CC1,inactive
8,O=C(NCc1ccc(F)cc1)C1CCN(S(=O)(=O)c2ccc(Br)s2)CC1,inactive
